The source made the active and inactive calls. No cut-off for these calls is given here.
Legend:
Melan-a [1] = experiment: Cytotoxicity against mouse Melan-a cells assessed as effect on cell viability at <2 uM after 24 to 72 hrs by trypan blue exclusion assay; format: cell-based
Melan-a [2] = experiment: Induction of melanogenesis in mouse Melan-a cells assessed as effect on tanning property at 40 uM after 48 hrs; format: functional, cell-based
Melan-a [3] = experiment: Inhibition of melanogenesis in mouse Melan-a cells assessed as effect on whitening property at 40 uM after 48 hrs; format: functional, cell-based
Outline: (§1)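 Melan-a murine melanocytes in RPMI 1640 with 10% FBS, penicillin/streptomycin and 200 nM PMA at 37 °C and 5% CO2. Seeded at 60,000 cells/well in 6-well plates and treated 48 h with 1–40 µM from 1000X DMSO stock (final 0.1% DMSO) or DMSO alone. For line 1, cells were pretreated 1 h with 1 µM ICI 182780. Melanin is read as A405, % of control.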

Melan-a [4] = experiment: Cytotoxicity against mouse Melan-a cells assessed as effect on cell viability at 40 uM after 24 to 72 hrs by trypan blue exclusion assay; format: cell-based
Outline: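 Melan-a cells seeded at 60,000/well in 6-well plates and treated at 40 µM (0.1% DMSO) for the indicated times. Cells were trypsinized, pelleted at 4 °C, stained with 0.25% trypan blue in PBS and counted in a Malassez chamber. Viability % = [1 − (blue/total cells)] × 100. Mean ± SEM of three independent experiments in duplicate.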

Melan-a [5] = experiment: Induction of melanogenesis in mouse Melan-a cells assessed as increase in melanin content at 10 to 40 uM after 48 hrs; format: functional, cell-based; outline: as §1
Melan-a [6] = experiment: Induction of melanogenesis in mouse Melan-a cells assessed as increase in melanin content at 40 uM; format: functional, cell-based
Melan-a [7] = experiment: Induction of melanogenesis in mouse Melan-a cells assessed as increase in melanin content at 40 uM after 72 hrs relative to control; format: functional
Outline: (§2)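 Melan-a cells in PMA-containing RPMI/10% FBS, treated 3 days at 40 µM (0.1% DMSO final) against DMSO-treated controls. Pellets were washed in PBS and extracted with water/EtOH–ether (1/1). Melanin was solubilized in 1 M NaOH/DMSO 90/10 at 80 °C for 1 h, read as A405 and expressed as % of control. Mean ± SEM, t test.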

Melan-a [8] = experiment: Induction of melanogenesis in mouse Melan-a cells assessed as effect on pigmentation at 40 uM after 72 hrs by photography; format: functional, cell-based
Outline: (§3)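 Melan-a cells treated with 40 µM or solvent vehicle for 3 days, then photographed to record pigmentation.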

Melan-a [9] = experiment: Increase in tyrosinase mRNA expression in mouse Melan-a cells at 40 uM after 24 hrs by SYBR green dye based qRT-PCR analysis; format: functional, cell-based
Outline: (§4)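 Real-time PCR on Melan-a cells given 40 µM for 24 h. Total RNA was isolated with TRIzol, and Ct values of tyrosinase, TRP-1, TRP-2 and MITF were normalized to cyclophilin A1. Mean of three independent experiments in duplicate.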

Melan-a [10] = experiment: Increase in TRP1 mRNA expression in mouse Melan-a cells at 40 uM after 24 hrs by SYBR green dye based qRT-PCR analysis; format: functional, cell-based; outline: as §4
Melan-a [11] = experiment: Increase in TRP2 mRNA expression in mouse Melan-a cells at 40 uM after 24 hrs by SYBR green dye based qRT-PCR analysis; format: functional, cell-based; outline: as §4
Melan-a [12] = experiment: Increase in MITF mRNA expression in mouse Melan-a cells at 40 uM after 24 hrs by SYBR green dye based qRT-PCR analysis; format: functional, cell-based; outline: as §4
[13] = Photostability of the compound assessed as compound degradation under sunlight exposed for 6 days in EtOH solution measured by TLC method; format: physicochemical; conditions: 144 h
[14] = Photostability of the compound assessed as compound degradation under sunlight exposed for 6 days in EtOH solution measured in presence of UV-A filter Uvinul A by TLC method; format: physicochemical; conditions: 144 h
[15] = molecular target: Estrogen receptor beta (Mus musculus) (UniProt O08537); experiment: Binding affinity to ERbeta in mouse Melan-a cells; format: cell-based
Chain of Estrogen receptor beta (Mus musculus) (O08537 whole entry): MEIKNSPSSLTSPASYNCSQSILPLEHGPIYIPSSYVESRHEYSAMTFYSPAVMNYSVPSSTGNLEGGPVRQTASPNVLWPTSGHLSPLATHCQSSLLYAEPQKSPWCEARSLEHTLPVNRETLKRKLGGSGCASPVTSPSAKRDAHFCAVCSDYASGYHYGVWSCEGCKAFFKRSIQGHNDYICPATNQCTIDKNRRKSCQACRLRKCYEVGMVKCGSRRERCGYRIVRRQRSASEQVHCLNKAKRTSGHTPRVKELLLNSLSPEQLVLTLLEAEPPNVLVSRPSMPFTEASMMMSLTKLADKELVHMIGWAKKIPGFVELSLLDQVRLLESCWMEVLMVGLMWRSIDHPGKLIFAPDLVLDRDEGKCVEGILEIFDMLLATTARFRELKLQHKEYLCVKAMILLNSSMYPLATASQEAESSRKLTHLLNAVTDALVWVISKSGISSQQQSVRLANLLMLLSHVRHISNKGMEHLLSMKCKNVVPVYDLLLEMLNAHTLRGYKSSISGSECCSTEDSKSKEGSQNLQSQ

[16] = molecular target: Estrogen receptor beta (Mus musculus) (UniProt O08537); experiment: Agonist activity at ERbeta in mouse Melan-a cells assessed as increase in melanin content at 40 uM measured after 48 hrs in presence of ER antagonist ICI 182780; format: cell-based; outline: as §1
Melan-a [17] = experiment: Increase in TRP1 expression in mouse Melan-a cells at 40 uM after 48 hrs by Western blot analysis
Melan-a [18] = experiment: Increase in TRP2 expression in mouse Melan-a cells at 40 uM after 48 hrs by Western blot analysis
Melan-a [19] = experiment: Increase in MITF expression in mouse Melan-a cells at 40 uM after 48 hrs by Western blot analysis
Melan-a [20] = experiment: Increase in Rab27a expression in mouse Melan-a cells at 40 uM after 48 hrs by Western blot analysis
Melan-a [21] = experiment: Increase in tyrosinase expression in mouse Melan-a cells at 40 uM after 48 hrs by Western blot analysis
Melan-a [22] = experiment: Induction of melanogenesis in mouse Melan-a cells assessed as pro-pigmentation at 40 uM after 48 hrs relative to control; format: functional; outline: as §1
Melan-a [23] = experiment: Inhibition of melanogenesis in mouse Melan-a cells assessed as effect on whitening property measured after 48 hrs; format: functional, cell-based; outline: as §1
Melan-a [24] = experiment: Inhibition of melanogenesis in mouse Melan-a cells assessed as reduction in melanin content at 40 uM; format: functional, cell-based
Melan-a [25] = experiment: Inhibition of melanogenesis in mouse Melan-a cells assessed as reduction in melanin content at 40 uM after 72 hrs relative to control; format: functional; outline: as §2
Melan-a [26] = experiment: Inhibition of melanogenesis in mouse Melan-a cells assessed as effect on pigmentation at 40 uM after 72 hrs by photography; format: functional, cell-based; outline: as §3
Melan-a [27] = experiment: Decrease in tyrosinase mRNA expression in mouse Melan-a cells at 40 uM after 24 hrs by SYBR green dye based qRT-PCR analysis relative to control; format: functional; outline: as §4
Melan-a [28] = experiment: Decrease in TRP1 mRNA expression in mouse Melan-a cells at 40 uM after 24 hrs by SYBR green dye based qRT-PCR analysis relative to control; format: functional; outline: as §4
Melan-a [29] = experiment: Decrease in TRP2 mRNA expression in mouse Melan-a cells at 40 uM after 24 hrs by SYBR green dye based qRT-PCR analysis relative to control; format: functional; outline: as §4
Melan-a [30] = experiment: Decrease in MITF mRNA expression in mouse Melan-a cells at 40 uM after 24 hrs by SYBR green dye based qRT-PCR analysis relative to control; format: functional; outline: as §4
Melan-a [31] = experiment: Effect on TRP2 expression in mouse Melan-a cells at 40 uM after 48 hrs by western blot analysis (reference value: 1)
Melan-a [32] = experiment: Effect on TRP1 expression in mouse Melan-a cells at 40 uM after 48 hrs by western blot analysis (reference value: 1)
Melan-a [33] = experiment: Effect on MITF expression in mouse Melan-a cells at 40 uM after 48 hrs by western blot analysis (reference value: 1)
Melan-a [34] = experiment: Effect on Rab27a expression in mouse Melan-a cells at 40 uM after 48 hrs by western blot analysis (reference value: 1)
Melan-a [35] = experiment: Effect on tyrosinase expression in mouse Melan-a cells at 40 uM after 48 hrs by western blot analysis (reference value: 1)
Melan-a [36] = experiment: Antimelanogenic activity in mouse Melan-a cells assessed as inhibition of alpha-MSH-stimulated melanin synthesis at 40 uM measured after 48 hrs
Melan-a [37] = experiment: Antimelanogenic activity in mouse Melan-a cells assessed as inhibition of UV irradiation-stimulated melanin synthesis at 40 uM measured after 48 hrs

CC(C)=CCC/C(C)=C/COc1c2occc2cc2ccc(=O)oc12
Activity (Melan-a [1]): Toxic

COc1c(OC/C=C(\C)CCC=C(C)C)ccc2ccc(=O)oc12
Activity (Melan-a [2]): inactive | inhibition (Melan-a [3]): inactive

COc1c(OCC=C(C)C)ccc2ccc(=O)oc12
Activity (Melan-a [2]): inactive | inhibition (Melan-a [3]): inactive

COc1cc(OC/C=C(\C)CCC=C(C)C)c2ccc(=O)oc2c1
Activity (Melan-a [2]): inactive | inhibition (Melan-a [3]): inactive

COc1cc2ccc(=O)oc2cc1OC/C=C(\C)CCC=C(C)C
Activity (Melan-a [2]): inactive | inhibition (Melan-a [3]): inactive

CC(C)=CCOc1ccc2ccc(=O)oc2c1 [7-PRENYLOXYCOUMARIN]
Activity (Melan-a [4]): Non-Toxic | Activity (Melan-a [5]): Active | Activity (Melan-a [6]): Dose-dependent effect | fold change (FC) (Melan-a [7]): 6 | Activity (Melan-a [8]): Active | Activity (Melan-a [9]): Active | Activity (Melan-a [10]): Active | Activity (Melan-a [11]): Active | Activity (Melan-a [12]): Active | Stability [13]: Unstable | Stability [14]: Stable | Activity [15]: Active | Activity [16]: Active | Activity (Melan-a [17]): Active | Activity (Melan-a [18]): Active | Activity (Melan-a [19]): Active | Activity (Melan-a [20]): Active | Activity (Melan-a [21]): Active

CC(C)=CCC/C(C)=C/COc1ccc2ccc(=O)oc2c1 [AURAPTENE]
Activity (Melan-a [4]): Non-Toxic | fold change (FC) (Melan-a [22]): 1.3 | Activity (Melan-a [6]): Dose-dependent effect | fold change (FC) (Melan-a [7]): 2 | Activity (Melan-a [8]): Active | Stability [13]: Unstable | Stability [14]: Stable | Activity [15]: Active

CC(C)=CCC/C(C)=C/COc1c2ccoc2cc2oc(=O)ccc12 [BERGAMOTTIN]
Activity (Melan-a [1]): Toxic

CC(C)=CCOc1c2ccoc2cc2oc(=O)ccc12 [ISOIMPERATORIN]
Activity (Melan-a [1]): Toxic

CC(C)=CCOc1c2occc2cc2ccc(=O)oc12 [PENTOSALEN]
Activity (Melan-a [1]): Toxic | Activity (Melan-a [2]): inactive | inhibition (Melan-a [3]): inactive

O=c1ccc2ccc(O)cc2o1 [UMBELLIFERONE]
Activity (Melan-a [4]): Non-Toxic | Activity (Melan-a [2]): inactive | inhibition (Melan-a [3]): inactive

CC(C)=CCC/C(C)=C/CC/C(C)=C/COc1ccc2ccc(=O)oc2c1 [UMBELLIPRENIN]
Activity (Melan-a [4]): Non-Toxic | inhibition (Melan-a [23]): Dose-dependent effect | inhibition (Melan-a [24]): Dose-dependent effect | inhibition at 40 µM (Melan-a [25]): > 70% | inhibition (Melan-a [26]): Active | fold change (FC) (Melan-a [27]): >2 | fold change (FC) (Melan-a [28]): >2 | fold change (FC) (Melan-a [29]): >2 | fold change (FC) (Melan-a [30]): >2 | Activity [15]: Active | fold change (FC) (Melan-a [31]): 0.3 | fold change (FC) (Melan-a [32]): 0.1 | fold change (FC) (Melan-a [33]): 0.5 | fold change (FC) (Melan-a [34]): 0.3 | fold change (FC) (Melan-a [35]): 1.6 | inhibition (Melan-a [36]): Active | inhibition (Melan-a [37]): Active

Reference: ChEMBL document CHEMBL4152246, “Natural oxyprenylated coumarins are modulators of melanogenesis” (Eur J Med Chem, 2018)
